According to the EternaBench riboswitch data:

Test system: MS2 coat protein
Experiment: apparent Kd, MS2 coat protein; higher = weaker binding; RNA-MaP array; FMN 200 µM where present
How it was run: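 Apparent Kd: the median of filtered binding-curve fits from single clusters. Designs were transcribed on Illumina sequencing-chip clusters by stalled E. coli RNA polymerase and titrated with SNAP-549-labelled MS2 coat protein from 0.7 or 1.5 nM, doubling to 3 µM, in 100 mM Tris-HCl pH 7.5, 80 mM KCl, 4 mM MgCl2, BSA, DTT, yeast tRNA and Tween-20. Each series ran without and then with constant ligand, and green signal was normalised to red-channel RNA signal and control-cluster median Fmax.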

[1] = designed as: OFF switch for flavin mononucleotide, no ligand
[2] = ligand present: flavin mononucleotide, designed as: OFF switch for flavin mononucleotide
[3] = designed as: ON switch for flavin mononucleotide, no ligand
[4] = ligand present: flavin mononucleotide, designed as: ON switch for flavin mononucleotide

| Sequence | apparent Kd [1] | apparent Kd [2] | apparent Kd [3] | apparent Kd [4] |
| --- | --- | --- | --- | --- |
| GUGAAGGUAGGAUAUACGAUAAUAUAGGGUAGAUAUAUAACACAUGAGGAUCACCCAUGUAGAAGGACCAAGUG | 0.0463 µM | 0.11 µM |  |  |
| AUGCUUAUCGAAGGAUAUGGUUACAUGAGGAUCACCCAUGUUAUGCUUGGUUACUUGUUUAGUUUCCAGAAGGUCGAUUAGUUA | 0.0469 µM | 0.174 µM |  |  |
| CUUUACAUAGGAUAUAGUUGCUUUUACAUGAGGAUCACCCAUGUCUCUCCUCUCUCUCUUCUAGAAGGAUGUUUCU | 0.0563 µM | 0.0485 µM |  |  |
| ACAUGAGGAUCACCCAUGUUCACAUAGGAUAUUGAUUUUAUUGGUUUUAGAAUAGUAAUUAAACUCAAGAAGGAUGCCAGUUGU |  |  | 0.0107 µM | 0.00878 µM |
| GAAUUCGCAUGAGGAUAUGCACUCAUUUCAUGUGCAGAAGGUAUUUCAUUAGACAUGAGGAUCACCCAUGUAUUGGUCACUAAC |  |  | 0.0215 µM | 0.0166 µM |
| ACAUGAGGAUCACCCAUGUGAACAUAGGAUAUUGGUGAUCAGGCGUGUUAUACAGGAUAUGUCUGCGAGAAGGGUGCACGUUGC |  |  | 0.676 µM | 0.231 µM |
| AUCAGCUCGUCAGGAUAUACGUCACUGCGUCAGCAGUGUGGUCAGAUCACAUGAGGAUCACCCAUGUAGAAGGGACGAGCUGAU | 0.0286 µM | 0.549 µM |  |  |
| UAUGUUUUAGGAUAUUGUACUGCUGACAUGAGGAUCACCCAUGUAUGCUAACUCGGCUGUCGAGAAGGAGAAUAUG | 0.0643 µM | 0.056 µM |  |  |
| GUGCUUGUCGAAGGAUAUGGUUACAUGAGGAUCACCCAUGUUAUGCUUGGUUACUUGUUUAGUUUCCAGAAGGUCGAUUAGUUG | 0.0534 µM | 0.163 µM |  |  |
| AAGAAGUCAGGAUAUCCAGCUCGUCACUUGCGUGAUGAGUUGGAGAAGGGACAUGAGGAUCACCCAUGUAAAGU | 0.0569 µM | 0.0555 µM |  |  |
| CAUGAUUGGGAAGGAUAUUGACCUAGUUAGUGCCGAGAAGGUCCCUUUCACAUGAGGAUCACCCAUGUGAGACUGGUGUUCGAG | 0.0265 µM | 0.0504 µM |  |  |
| UGACCAGUCCAGAAGGUGACGUCUGCAACUAGUCAAGGAUAUGGGUUGGUUCACGGUCGGCUACAUGAGGAUCACCCAUGUACC |  |  | 0.00826 µM | 0.00587 µM |
| AAUAUAGAGCUGGUCUCAAAAUAAACAUGAGGAUCACCCAUGUAGGAUAUCAGCACGAUAAGUGCUGAGAAGGACAUCCAGCUC | 0.0163 µM | 0.0184 µM |  |  |
| UAUGUAUUCGUAGGAUAUCCGUCGCCACCGUGUGGAGAAGGACGAACAUGAGGAUCACCCAUGUAUCAUGGUGUAGACACUUUU | 0.0984 µM | 0.154 µM |  |  |
| GCAGCUUGGCAGAAGGCCUAGGUGGCGGACCUAGGAGGAUAUGCUACAUGAGGAUCACCCAUGUGGGUGGGAGAAUCCUAGGAG | 0.133 µM | 0.132 µM |  |  |
| GAAUUCGCAUGAGGAUAUGCACUCAUUUCAUGUGCAGAAGGUAUUUCAUUAGACAUGAGGAUCACCCAUGUAUUGGUCAUUAAC |  |  | 0.0193 µM | 0.0147 µM |
| GGACGUCACAUGAACAUGAGGAUCACCCAUGUAAAUUCUCAUGAGGAUAUGGAACCUAAUUGGUUCCAGAAGGCAUGGACGUCC |  |  | 1.27 µM | 0.381 µM |
| UGAUCGAGAGAUCUUAGAUUCUGGUAGGAUAUACAUUAAAAGCGCUUUACAUGAGGAUCACCCAUGUAGAAGGACUAGAGUCUA | 0.00751 µM | 0.00942 µM |  |  |
| UUAUUUAGUGUGAGGAUAUGCUGGUCCUUGGAUCAGCAGAAGGCACAUGAGGAUCACCCAUGUAAUAUAUUAAU | 0.091 µM | 0.305 µM |  |  |
| GCGGAGAUACAGAAGGGAUAAGCCCUGGGCUAGUCAGGAUAUGUACGACGCAUCGUACAUGAGGAUCACCCAUGUAGCCGCUUG |  |  | 0.322 µM | 0.162 µM |
| AAGUAGGCAGGAUAUACAUGAGGAUCACCCAUGUGCCUAUACAAGGUAAUCUUGGGAGGUAGAAGGGCCUACAA | 0.0339 µM | 0.166 µM |  |  |

| Sequence | apparent Kd [1] | apparent Kd [2] | apparent Kd [3] | apparent Kd [4] |
| --- | --- | --- | --- | --- |
| AAAUCGGCAGGAUAUACAUGAGGAUCACCCAUGUAAAUUUUUCGUUUAACUUGAAUGUGUAGAAGGGCCAUAAA | 0.0256 µM | 0.0271 µM |  |  |
| GAAUGUCGGGUAGGAUAUGACUUGCCACGGAGGUCAGAAGGGCCACGACAUGAGGAUCACCCAUGUACUGUAUUCCUUUUUCAA | 0.0253 µM | 0.0981 µM |  |  |
| AGUACUACAGGAUAUACAUGAGUGAUACUCAUAUACCUUCUACAUGAGGAUCACCCAUGUAGAAGGGUAGUACA | 0.0153 µM | 0.0125 µM |  |  |
| GUCGGAAACGACAAUGAUAGGACUGAGGAUAUACAUAAGUUAGUCCAUACAUGAGGAUCACCCAUGUAGAAGGCAGUCCUAUCU | 0.00778 µM | 0.0334 µM |  |  |
| GUACAGAUCACAGGAUAUCACGUCGUUUAGACGUGAGAAGGGUGAUCACACAUGAAUAUUAAUACAUGAGGAUCACCCAUGUAC |  |  | 0.036 µM | 0.0977 µM |
| CCCAUGUCAGGAUAUCUAAGAGAGGGCCAGCCCUCUCCUCCGGAGAAGGGACAUGAGGAUCACCCAUGUAAAAC | 0.129 µM | 0.0255 µM |  |  |
| CCUGAGUCAGGAUAUUGUACCGGCCUGAAGCCAAGCCGACCCAAGAAGGGACAUGAGGAUCACCCAUGUGAAAA | 0.0213 µM | 0.0229 µM |  |  |
| ACCAUUUACUAAUCCUCUAUACAUGAGGAUCACCCAUGUUAUGAGGAUAUCAUCGUUCGCCGCGUUGAGAAGGCAUAGCAUUCG | 0.0163 µM | 0.0259 µM |  |  |
| GUCUUGAUAGGAUAUACAUGAGGAUCACCCAUGUCCCACCCGUUACCUCUGGCCCUAUGUAGAAGGAUCGUCUG | 0.0502 µM | 0.0456 µM |  |  |
| AAUAAGGGAGGAUAUGCGGAACGGUUUGUUCUCAGUGAGGCACAUGAGGAUCACCCAUGUAGAAGGCCCGGCAA | 0.0138 µM | 0.0931 µM |  |  |
| GAGGUGUUAGGAUAUCGGAGAUGGAGACCGACGGGAUGAGCCGAGAAGGAACAUGAGGAUCACCCAUGUAGGUG | 0.461 µM | 0.283 µM |  |  |
| AACUCGUCAGGAUAUGCGCGCAGAUAAUACGCUUCGCAAUUGCAGAAGGGACAUGAGGAUCACCCAUGUAAAUA | 0.0298 µM | 0.032 µM |  |  |
| AAUAUAAGAGCUGGUACUCAAAGAACAUGAGGAUCACCCAUGUAGGAUAUCAGCACGAUAAGUGCUGAGAAGGACAUCCAGCUC | 0.0158 µM | 0.0159 µM |  |  |
| ACCAGUGCAUCAGGAUAUCCUCACAUGAGGAUCACCCAUGUAAUGAGCCGAGGAGAAGGGAUGUGAACUCCAGUUAUCGAUCGU |  |  | 0.101 µM | 0.0141 µM |
| GGGCUGUCAGGAUAUGGGCUCGGGCUCGAAAGGGCUCGGGCUCAGAAGGGACAUGAGGAUCACCCAUGUGGCUC | 0.0438 µM | 0.058 µM |  |  |
| CAGUACUGAGGAUAUACAUGAGGAUCACCCAUGUGUUCCUUGUAGGAUAUGCGCAAAAGUAGAAGCCAGAAGGAGAUGUGCCUA | 0.00695 µM | 0.00731 µM |  |  |
| CUAUGAGCGAUAGGAUAUACUGAGAUUGAAUGGGUAGAAGGAUCGAUCGUGUAGAAGACAUGAGGAUCACCCAUGUUACGGGCC |  |  | 0.0739 µM | 0.0935 µM |
| ACGGUGGUCACAGGAUAUCCAGCCCGCGUGCCUGGAGAAGGGUGACUCAGAACCACAUGAGGAUCACCCAUGUGCCUUGCCGUA |  |  | 0.14 µM | 0.0334 µM |
| AACGUCUUAGGAUAUACACUGGGACUUGCCAUGUGGGCCCUACAUGAGGAUCACCCAUGUAGAAGGAAGACAUG | 0.0196 µM | 0.014 µM |  |  |
| AGGACCAAAACAUCUACAUGAGGAUCACCCAUGUAUCGUAUGCAGGAUAUCCAUGGGUGGGCAGAGGAGAAGGGCAUUAAAAGA |  |  | 0.0616 µM | 0.124 µM |
| UCUAGGGACGCAGGAUAUGGAGUGAGUGUCUAUCACAUGAGGAUCACCCAUGUUUGGGUCUCACGCUAGAAGGGCGAAUGUGGG |  |  | 0.357 µM | 0.0635 µM |
